Results on one compound are retold here after ChEMBL document CHEMBL4842372, “Discovery of ARD-2585 as an Exceptionally Potent and Orally Active PROTAC Degrader of Androgen Receptor for the Treatment of Advanced Prostate Cancer” (J Med Chem, 2021).

A short description of data set [1]: Half life in SCID mouse at 3 mg/kg, po by LC-MS/MS analysis. It is filed as ADME, organism-based. Particulars: in vivo. The gist of the method: (§1)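 Nontumor-bearing male mice were given a single oral gavage dose in 100% PEG200. Three mice were sacrificed per time point, and 300 μL blood was taken from each for plasma, stored at −80 °C. Drug was quantified by LC–MS/MS on a C18 column with a 0.1% formic acid water/acetonitrile gradient at 0.4 mL/min. Parameters came from noncompartmental analysis.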

Data set [2] has as its target Protein cereblon/Androgen receptor (Homo sapiens, UniProt P10275+Q96SW2). Briefly: Protac activity at CRBN/AR in human VCaP cells assessed as AR degradation after 24 hrs by Western blot analysis. The data set is classed as cell-based.
Data set [3] is described as follows: Half life in SCID mouse at 1 mg/kg, iv by LC-MS/MS analysis. The data set is classed as ADME, organism-based. Particulars: in vivo. The gist of the method: (§2)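 Male mice were given a single intravenous dose. Plasma drug levels were measured by a validated LC–MS/MS method (C18 column, 0.1% formic acid water/acetonitrile gradient, 0.4 mL/min). Parameters came from noncompartmental analysis.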

A short description of data set [4]: Cmax in SCID mouse at 3 mg/kg, po by LC-MS/MS analysis. It is filed as ADME, organism-based. Details: route oral, dose 3 mg/kg. Particulars: in vivo. The gist of the method:
as §1

Data set [5] can be described thus: AUC (0 to t) in SCID mouse at 3 mg/kg, po by LC-MS/MS analysis. It is filed as ADME, organism-based. Details: dose 3 mg/kg. To be noted: in vivo. The gist of the method: as §1
A short description of data set [6]: Oral bioavailability in SCID mouse at 3 mg/kg by LC-MS/MS analysis. The data set is classed as ADME, organism-based. Particulars: in vivo.
Data set [7] can be described thus: Volume of distribution at steady state in SCID mouse at 1 mg/kg, iv by LC-MS/MS analysis. To be noted: in vivo, read-out: Vdss. The data set is classed as ADME, organism-based. The gist of the method: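 Male mice were used, three sacrificed per time-point, with 300 μL blood collected and plasma stored at −80 °C. Drug was quantified by a validated LC–MS/MS method on a C18 column with a 0.1% formic acid water/acetonitrile gradient at 0.4 mL/min. PK parameters were derived by noncompartmental analysis.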

Data set [8] in a line: Tmax in SCID mouse at 3 mg/kg, po by LC-MS/MS analysis. It is filed as ADME, organism-based. Particulars: in vivo. The gist of the method:
as §1

Data set [9] can be described thus: AUC (0 to t) in SCID mouse at 1 mg/kg, iv by LC-MS/MS analysis. It is filed as ADME, organism-based. On the set-up: dose 1 mg/kg. Particulars: in vivo. The gist of the method: as §2

Chain of Protein cereblon/Androgen receptor (P10275 whole entry): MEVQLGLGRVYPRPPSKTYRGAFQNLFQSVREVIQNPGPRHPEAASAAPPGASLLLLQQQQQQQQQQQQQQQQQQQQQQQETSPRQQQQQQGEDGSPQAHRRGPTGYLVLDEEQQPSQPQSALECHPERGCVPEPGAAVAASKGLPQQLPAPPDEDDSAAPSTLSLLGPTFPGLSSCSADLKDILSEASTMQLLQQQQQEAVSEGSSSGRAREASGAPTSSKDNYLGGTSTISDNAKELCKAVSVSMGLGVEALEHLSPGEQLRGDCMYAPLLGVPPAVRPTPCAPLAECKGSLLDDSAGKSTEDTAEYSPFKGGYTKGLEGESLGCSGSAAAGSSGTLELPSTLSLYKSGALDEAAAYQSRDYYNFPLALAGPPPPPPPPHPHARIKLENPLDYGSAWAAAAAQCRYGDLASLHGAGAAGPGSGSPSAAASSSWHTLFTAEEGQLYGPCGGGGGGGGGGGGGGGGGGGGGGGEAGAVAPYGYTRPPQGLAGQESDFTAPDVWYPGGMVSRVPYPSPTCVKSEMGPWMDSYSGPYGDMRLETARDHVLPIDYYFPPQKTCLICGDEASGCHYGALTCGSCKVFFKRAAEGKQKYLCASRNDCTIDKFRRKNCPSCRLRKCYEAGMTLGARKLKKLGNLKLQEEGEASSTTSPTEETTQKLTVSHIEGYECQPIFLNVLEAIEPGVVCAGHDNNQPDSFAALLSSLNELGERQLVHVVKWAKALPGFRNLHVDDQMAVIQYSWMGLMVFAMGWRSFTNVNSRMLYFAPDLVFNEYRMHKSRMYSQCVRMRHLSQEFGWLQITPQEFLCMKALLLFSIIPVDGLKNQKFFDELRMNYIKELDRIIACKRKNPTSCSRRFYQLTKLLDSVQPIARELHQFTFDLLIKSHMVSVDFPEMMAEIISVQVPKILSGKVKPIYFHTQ
Chain of Protein cereblon/Androgen receptor (Q96SW2 whole entry): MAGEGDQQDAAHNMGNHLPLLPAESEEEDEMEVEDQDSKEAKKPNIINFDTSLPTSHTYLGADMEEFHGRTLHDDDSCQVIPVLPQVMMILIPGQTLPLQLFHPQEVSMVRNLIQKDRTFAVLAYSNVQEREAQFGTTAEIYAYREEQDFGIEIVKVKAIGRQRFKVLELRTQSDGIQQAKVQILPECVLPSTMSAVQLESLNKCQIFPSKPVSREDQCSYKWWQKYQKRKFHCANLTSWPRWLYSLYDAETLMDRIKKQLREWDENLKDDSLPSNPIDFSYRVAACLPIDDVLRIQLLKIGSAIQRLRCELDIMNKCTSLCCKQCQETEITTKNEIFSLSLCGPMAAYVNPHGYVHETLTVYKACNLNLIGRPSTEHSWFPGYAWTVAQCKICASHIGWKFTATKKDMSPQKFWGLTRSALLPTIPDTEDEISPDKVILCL

Turning to `N#Cc1ccc(O[C@H]2CC[C@H](NC(=O)c3ccc(N4CCC(N5CCN(c6ccc7c(c6)C(=O)N(C6CCC(=O)NC6=O)C7=O)CC5)CC4)cc3)CC2)cc1Cl` (some centres undefined), the half-life is 5.6 h in data set [1] and 6.1 h in [3]. For the same compound, the DC50 in [2] came out at 0.2 nM. In [4], the Cmax was determined as 207 ng/mL. Besides, the figures for the AUC(0-t) in [5] and in data set [9] were 2150 ng·h/mL and 2420 ng·h/mL, respectively. Further, the F in data set [6] came to 30%. Besides, in data set [7], the Vd was found to be 3 L/kg. Further, the Tmax in data set [8] stood at 4 h.
